Published values of several laboratories.
Protocols differ between the studies behind these lines.
Read-out: cell growth or viability

| Compound | cell line | technique | tested at | time | setting | endpoint | value |
| --- | --- | --- | --- | --- | --- | --- | --- |
| [N-]=[N+]=[N-] | A-431 | MTT | – | 3 h | – | IC50 | > 100 µM |
| N.N.[Cl][Pt][Cl] | HepG2 | MTT | 20 µM | – | – | inhibition | 88.5% |
| O=c1ccc2ccc3occc3c2o1 | HepG2 | WST-1 | – | 48 h | – | IC50 | 13.8 µM |
| N.N.[Cl][Pt][Cl] | HEK-293T | XTT | – | 24 h | – | IC50 | 64.4 µM |
| CCCc1cc(=O)n2nc(NCc3c(F)cc(Cl)cc3F)c(C#N)c2[nH]1 | HCC33 | ATP luminescence | – | 72 h | – | IC50 | > 50 µM |
| CC[C@@]1(OC(=O)[C@@H](N)CCCCN)C(=O)OCc2c1cc1n(c2=O)Cc2cc3cc4c(cc3nc2-1)OCO4 | HepG2 | MTT | – | – | – | IC50 | 0.035 µM |
| N.N.O=C([O-])C1(C(=O)[O-])CCC1.[Pt+2] | PNT2 | MTT | – | 96 h | – | IC50 | 27 µM |
| CC[C@@]1(O)C(=O)OCc2c1cc1n(c2=O)Cc2cc3cc4c(cc3nc2-1)OCO4 | HepG2 | MTT | – | 72 h | – | IC50 | 0.022 µM |
| CCOC(=O)C1=C(N)N(c2ccc(C(=O)OCC)cc2)C(O)=C(C#N)C12C(=O)Nc1ccccc12 (stereo not shown) | HepG2 | MTT | 25 µM | 24 h | – | viability | 26.3% |
| CC[C@@]1(OC(=O)[C@@H](N)C(C)C)C(=O)OCc2c1cc1n(c2=O)Cc2cc3cc4c(cc3nc2-1)OCO4 | HepG2 | MTT | – | – | – | IC50 | 0.087 µM |
| N.N.[Cl][Pt][Cl] | A-431 | MTT | – | 24 h | dark | IC50 | 40.1 µM |
| CC1=C(O)C(=O)C=C2C1=CC=C1[C@@]2(C)CC[C@@]2(C)[C@@H]3C[C@](C)(C(=O)O)CC[C@]3(C)CC[C@]12C | Huh-7 | MTT | 20 µM | – | – | inhibition | 77.3% |
| CC[C@@]1(OC(=O)C(C)c2ccc(CC(C)C)cc2)C(=O)OCc2c1cc1n(c2=O)Cc2cc3cc4c(cc3nc2-1)OCO4 (stereo partly shown) | HepG2 | MTT | – | – | – | IC50 | > 5 µM |
